This is a sample that favours compounds with a hit; in the whole collection about 4.9% have one here.
APP 5'UTR act – activators of APP 5'UTR luciferase reporter, primary screen, SH-SY5Y cells; SH-SY5Y APP 5'UTR luciferase reporter, luminescence; zero percent = DMSO vehicle wells; activation, % at 2 µM; 190,000 compounds, 1% hits; AID 1276, 2008;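 active = activation above a set limit, based on mean plus 3 SD of controls, cut at about 140% in these data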
STAT1 activator – STAT1 signaling activators, primary screen, cell-based, HTS, luciferase reporter; activation (% of control), % at 5.5 µM; NIH 3T3 STAT1-luciferase reporter, IFN-gamma, luminescence; 100% = IFN-gamma alone, no compound; 200,000 compounds, 2.6% hits;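 active = activation above the screen-wide mean activation plus 3 SD, cut at about 130% in these data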;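 note: raw ratio to IFN-gamma control signal so 100% means no change and 0% no light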
STAT1 blocker – STAT1 signaling inhibitors, primary screen, cell-based, HTS, luciferase reporter; 200,000 compounds, 0.35% hits; AID 920, 2007; NIH 3T3 STAT1-luciferase reporter, IFN-gamma, luminescence; inhibition, % at 5.5 µM;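 active = inhibition above a set limit, the mean inhibition across all tested compounds plus 3 SD, cut at about 34% in these data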;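 note: 0% = IFN-gamma with DMSO and 100% = IFN-gamma with 300 µM nifuroxazide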
STAT3 blocker – IL-6 driven STAT3 reporter inhibitors, primary screen, U3A cells, luciferase, luminescence, MLSCN library; IL-6 STAT3-luciferase reporter; host cell line lacks STAT1; AID 862, 2007; 190,000 compounds, 0.89% hits; inhibition, % at 5.5 µM;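 active = inhibition above the mean inhibition across all screened compounds plus 3 SD, cut at about 44% in these data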;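 note: 0% = DMSO only wells and 100% = 100 µM nifuroxazide control wells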
NF-kB expr up – activators of NF-kB expression in neurons, primary screen, cell-based, HTS; human neuronal cells, NF-kB reporter expression; hits give high values; fold change at 12.5 µM; 190,000 compounds, 1.6% hits; AID 1239, 2008; in the data active = fold change above about 3.3
STAT3 activator – IL-6 driven STAT3 reporter potentiators, primary screen, U3A cells, luciferase, luminescence, MLSCN library; AID 871, 2007; IL-6 STAT3-luciferase reporter; 100% = signal with IL-6 EC80 alone; 190,000 compounds, 0.91% hits; activation (% of control), % at 5.6 µM;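 active = activation above the screen-wide mean of compound activation plus 3 SD, cut at about 130% in these data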;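 note: 0% = background luminescence of wells with medium and substrate only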
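Assay system – human STAT1-deficient U3A cells with stable STAT3-luciferase reporter · Also added – IL-6 (33 ng/mL) · Schedule – compound 1 h, then IL-6 6 h at 37 °C · Technique – reporter luminescence signal · Evaluation – % activation versus median of IL-6-stimulated wells · Benchmarks – IL-6-only wells as 100% reference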
* hit, by the source's call.

What do the screens show for `COc1ccc(C(=O)/C=C/c2cn(CN3CCN(C)CC3)c3ccccc23)cc1`?
APP 5'UTR act: 52.2; STAT1 activator: 112.6; STAT1 blocker: -13.6; STAT3 blocker: 19.9; NF-kB expr up: 6.45*; STAT3 activator: 86.7

What do the screens show for `CCOC(=O)C1=C(Cn2cnc3ccccc32)NC(=O)NC1c1ccc(OC)cc1` (configuration not stated)?
APP 5'UTR act: -30.7; STAT1 activator: 102.7; STAT1 blocker: -0.1; STAT3 blocker: 9.6; NF-kB expr up: 1.26; STAT3 activator: 92.8

What do the screens show for `C=C1CC(C(=O)N/N=C/c2ccccc2)C1`?
APP 5'UTR act: 19.8; STAT1 activator: 107.6; STAT1 blocker: -8.7; STAT3 blocker: 2.7; NF-kB expr up: 1.13; STAT3 activator: 97.9

How did O=C(Nc1ccc2c(c1)OCCO2)c1ccco1 do in these assays?
APP 5'UTR act: 92.7; STAT1 activator: 128.1; STAT1 blocker: -30.7; STAT3 blocker: 33.0; NF-kB expr up: 2.18; STAT3 activator: 75.4

Results for N=c1oc2cc(O)ccc2cc1C(=O)Nc1ccccn1 ?
APP 5'UTR act: -9.6; STAT1 activator: 110.1; STAT1 blocker: -11.2; STAT3 blocker: -2.7; NF-kB expr up: 1.42; STAT3 activator: 107.6

What do the screens show for `COC(=O)C(C)NC(=O)c1ccc(C(C)(C)C)cc1` (configuration not stated)?
APP 5'UTR act: 11.5; STAT1 activator: 120.8; STAT1 blocker: -23.2; STAT3 blocker: -5.0; NF-kB expr up: 1.59; STAT3 activator: 106.6

Results for O=C(Oc1ccc(F)cc1C(=O)/C=C/c1cccs1)c1cccc([N+](=O)[O-])c1 ?
APP 5'UTR act: -43.2; STAT1 activator: 116.4; STAT1 blocker: -17.9; STAT3 blocker: -21.5; NF-kB expr up: 4.48*; STAT3 activator: 122.7

Results for CC(C)NC(=O)/C=C/C(=O)O ?
APP 5'UTR act: -7.5; STAT1 activator: 97.3; STAT1 blocker: 1.8; STAT3 blocker: 12.6; NF-kB expr up: 1.11; STAT3 activator: 90.8

What do the screens show for `Cc1ccc(-c2nnc(N)o2)cc1`?
APP 5'UTR act: 11.3; STAT1 activator: 104.6; STAT1 blocker: -5.5; STAT3 blocker: 5.4; NF-kB expr up: 1.15; STAT3 activator: 96.5

How did O=C(O)c1cccc(COc2ccccc2Cl)c1 do in these assays?
NF-kB expr up: 14.5*

Results for COc1ccc(-c2csc(NC(=O)c3ccoc3C)n2)cc1 ?
APP 5'UTR act: 47.4; STAT1 activator: 132.6*; STAT1 blocker: -39.1; STAT3 blocker: 7.2; NF-kB expr up: 1.75; STAT3 activator: 98.0

What do the screens show for `O=C(O)c1ccc(-c2nc(-c3ccccc3Cl)cs2)cc1`?
APP 5'UTR act: 52.1; STAT1 activator: 134.3*; STAT1 blocker: -38.9; STAT3 blocker: -13.6; NF-kB expr up: 1.76; STAT3 activator: 119.4

How did Cc1cc(OC(=O)c2ccccc2Br)cc(=O)n1C do in these assays?
APP 5'UTR act: -1.1; STAT1 activator: 65.2; STAT1 blocker: 39.0*; STAT3 blocker: 26.3; NF-kB expr up: 0.96; STAT3 activator: 82.5

What do the screens show for `Cc1ccccc1NC(=O)c1ccc(NC(=O)c2ccco2)cc1`?
APP 5'UTR act: 7.6; STAT1 activator: 100.2; STAT1 blocker: -0.2; STAT3 blocker: 14.7; NF-kB expr up: 1.12; STAT3 activator: 90.0

What do the screens show for `COc1ccc(NC(=O)Nc2cccc(OC)c2)cc1`?
APP 5'UTR act: 65.6; STAT1 activator: 116.7; STAT1 blocker: -18.2; STAT3 blocker: 3.0; STAT3 activator: 103.7

Results for CCC(C)NC(=O)Cn1c(-c2ccccc2)cc(C(C)=O)c1C (configuration not stated) ?
APP 5'UTR act: -2.8; STAT1 activator: 95.9; STAT1 blocker: 2.8; STAT3 blocker: 7.3; NF-kB expr up: 0.78; STAT3 activator: 95.7

What do the screens show for `O=C(NCc1ccco1)c1ccc2c(c1)C(=O)c1ccccc1-2`?
APP 5'UTR act: 20.6; STAT1 activator: 132.9*; STAT1 blocker: -19.3; STAT3 blocker: 8.1; NF-kB expr up: 1.49; STAT3 activator: 95.0

What do the screens show for `CCc1ccc(S(=O)(=O)Nc2cc(SCC(=O)O)c(O)c3ccccc23)cc1`?
APP 5'UTR act: -5.8; STAT1 activator: 100.1; STAT1 blocker: -1.8; STAT3 blocker: -6.1; NF-kB expr up: 0.69; STAT3 activator: 109.3

What do the screens show for `Cc1cccc(NC(=O)c2cc3ccccc3o2)c1`?
APP 5'UTR act: 177.8*; STAT1 activator: 136.1*; STAT1 blocker: -39.1; STAT3 blocker: 8.0; NF-kB expr up: 6.7*; STAT3 activator: 95.7

Results for Cc1cnc(NC(=O)c2cncc(Br)c2)s1 ?
APP 5'UTR act: 181.0*; STAT1 activator: 135.7*; STAT1 blocker: -41.1; STAT3 blocker: 27.8; NF-kB expr up: 4.04*; STAT3 activator: 79.5

What do the screens show for `CCOc1cc(CNC2CCCC2)ccc1OCc1ccccc1Cl`?
APP 5'UTR act: -25.7; STAT1 activator: 87.2; STAT1 blocker: 12.1; STAT3 blocker: 0.9; NF-kB expr up: 1.05; STAT3 activator: 101.2

Results for O=S(=O)(NC1CCCCC1)c1ccc(Cl)s1 ?
APP 5'UTR act: 15.7; STAT1 activator: 94.0; STAT1 blocker: 6.4; STAT3 blocker: 3.0; NF-kB expr up: 1.14; STAT3 activator: 100.9

What do the screens show for `COc1ccc(N(Cc2ccccc2)C(=O)c2ccccc2[N+](=O)[O-])cc1`?
APP 5'UTR act: 1.6; STAT1 activator: 104.3; STAT1 blocker: -4.6; STAT3 blocker: -8.4; NF-kB expr up: 0.92; STAT3 activator: 112.7

How did N/C(=N\OCc1ccc([N+](=O)[O-])cc1)c1ccccn1 do in these assays?
APP 5'UTR act: 33.7; STAT1 activator: 15.8; STAT1 blocker: 90.0*; STAT3 blocker: 110.3*; NF-kB expr up: 1.63; STAT3 activator: 12.0

How did O=C(CCN1C(=O)c2cccc3cccc(c23)C1=O)N1CCOCC1 do in these assays?
APP 5'UTR act: 32.7; STAT1 activator: 129.3*; STAT1 blocker: -33.0; STAT3 blocker: 19.1; NF-kB expr up: 1.96; STAT3 activator: 87.0

Results for COc1ccccc1NC(=O)c1csc2c1CCCC2 ?
APP 5'UTR act: 16.1; STAT1 activator: 99.7; STAT1 blocker: 0.3; STAT3 blocker: 11.5; NF-kB expr up: 1.27; STAT3 activator: 91.1

Results for O=C(NCc1ccccc1)C(=O)NCC1OCCN1C(=O)c1ccc(Cl)cc1 (configuration not stated) ?
APP 5'UTR act: -2.0; STAT1 activator: 101.3; STAT1 blocker: -1.5; STAT3 blocker: 6.3; NF-kB expr up: 1.29; STAT3 activator: 98.6

From PubChem BioAssay
